# Experiments:
# Type in all cases: functional
# Streptococcus pneumoniae [1] = assay: Antimicrobial activity against Streptococcus pneumoniae clinical isolates by broth dilution method
# Streptococcus pneumoniae [2] = assay: Antimicrobial activity against Streptococcus pneumoniae clinical isolates assessed as susceptible isolates by broth dilution method
# How it was run: (§1)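 Isolates kept frozen at −70°C in duplicate and revived by hot-loop touching. MICs by the CLSI broth microdilution method active in the year of study, with S. pneumoniae ATCC 49619 as control. Categories assigned with CLSI M100-S19 breakpoints.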
# Streptococcus pneumoniae [3] = assay: Antimicrobial activity against Streptococcus pneumoniae clinical isolates assessed as resistant isolates by broth dilution method
# Streptococcus pneumoniae [4] = assay: Antimicrobial activity against Streptococcus pneumoniae clinical isolates assessed as susceptible isolates by PK/PD technique
# Streptococcus pyogenes [5] = assay: Antimicrobial activity against Streptococcus pyogenes clinical isolates by broth dilution method
# Streptococcus pyogenes [6] = assay: Antimicrobial activity against Streptococcus pyogenes clinical isolates assessed as susceptible isolates by broth dilution method
# How it was run: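 S. pyogenes clinical isolates held at −70°C in duplicate and recovered by hot-loop touching. MICs by the CLSI broth microdilution method in force in the study year, interpreted per CLSI M100-S19.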
# Streptococcus pyogenes [7] = assay: Antimicrobial activity against Streptococcus pyogenes clinical isolates assessed as resistant isolates by broth dilution method
# How it was run: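 S. pyogenes clinical isolates were held at −70°C in duplicate and revived by the hot-loop touching method. MICs were obtained by the CLSI broth microdilution procedure active in the year of study. Resistance was interpreted according to CLSI M100-S19.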
# Haemophilus influenzae [8] = assay: Antimicrobial activity against Haemophilus influenzae clinical isolates by broth dilution method
# Haemophilus influenzae [9] = assay: Antimicrobial activity against Haemophilus influenzae clinical isolates assessed as susceptible isolates by broth dilution method
# Haemophilus influenzae [10] = assay: Antimicrobial activity against Haemophilus influenzae clinical isolates assessed as resistant isolates by broth dilution method
# Haemophilus influenzae [11] = assay: Antimicrobial activity against Haemophilus influenzae clinical isolates assessed as susceptible isolates by PK/PD technique
# Streptococcus pneumoniae [12] = assay: Antimicrobial activity against Streptococcus pneumoniae clinical isolates by based on po dosed broth dilution method; how it was run: as §1
# Streptococcus pneumoniae [13] = assay: Antimicrobial activity against Streptococcus pneumoniae clinical isolates assessed as susceptible isolates by based on po dosed broth dilution method; how it was run: as §1
# Streptococcus pneumoniae [14] = assay: Antimicrobial activity against Streptococcus pneumoniae clinical isolates assessed as resistant isolates by based on po dosed broth dilution method
# How it was run: (§2)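 S. pneumoniae clinical isolates were kept frozen at −70°C in duplicate and recovered by hot-loop touching to avoid repeated freeze-thaw. MICs were measured by CLSI broth microdilution as in force in the study year, with S. pneumoniae ATCC 49619 as control strain. Susceptibility categories were interpreted using CLSI M100-S19 breakpoints.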
# Streptococcus pneumoniae [15] = assay: Antimicrobial activity against Streptococcus pneumoniae clinical isolates by based on parenterally dosed broth dilution method; how it was run: as §1
# Streptococcus pneumoniae [16] = assay: Antimicrobial activity against Streptococcus pneumoniae clinical isolates assessed as susceptible isolates by based on parenterally dosed broth dilution method; how it was run: as §1
# Streptococcus pneumoniae [17] = assay: Antimicrobial activity against Streptococcus pneumoniae clinical isolates assessed as resistant isolates by based on parenterally dosed broth dilution method in presence of beta-lactamase inhibitor clavulanic acid; how it was run: as §2
SMILES,MIC50 (Streptococcus pneumoniae [1]),MIC90 (Streptococcus pneumoniae [1]),Activity (Streptococcus pneumoniae [2]),Activity (Streptococcus pneumoniae [3]),Activity (Streptococcus pneumoniae [4]),MIC50 (Streptococcus pyogenes [5]),MIC90 (Streptococcus pyogenes [5]),Activity (Streptococcus pyogenes [6]),Activity (Streptococcus pyogenes [7]),MIC50 (Haemophilus influenzae [8]),MIC90 (Haemophilus influenzae [8]),Activity (Haemophilus influenzae [9]),Activity (Haemophilus influenzae [10]),Activity (Haemophilus influenzae [11]),also measured
CC[C@H]1OC(=O)[C@H](C)[C@@H](O[C@H]2C[C@@](C)(OC)[C@@H](O)[C@H](C)O2)[C@H](C)[C@@H](O[C@@H]2O[C@H](C)C[C@H](N(C)C)[C@H]2O)[C@](C)(O)C[C@@H](C)CN(C)[C@H](C)[C@@H](O)[C@]1(C)O [AZITHROMYCIN],≤ 0.015 µg/mL,≥ 128 µg/mL,77.6%,20.8%,74.3%,≤ 0.015 µg/mL,2 µg/mL,81.1%,11.6%,0.25 µg/mL,1 µg/mL,100%,0%,23.8%,
CC1(C)S[C@@H]2[C@H](NC(=O)Cc3ccccc3)C(=O)N2[C@H]1C(=O)O [PENICILLIN G],,,,,,≤ 0.015 µg/mL,≤ 0.015 µg/mL,100%,0%,,,,,,MIC50 (Streptococcus pneumoniae [12]): ≤ 0.015 µg/mL; MIC90 (Streptococcus pneumoniae [12]): 0.5 µg/mL; Activity (Streptococcus pneumoniae [13]): 77.1%; Activity (Streptococcus pneumoniae [14]): 0.9%; MIC50 (Streptococcus pneumoniae [15]): ≤ 0.015 µg/mL; MIC90 (Streptococcus pneumoniae [15]): 0.5 µg/mL; Activity (Streptococcus pneumoniae [16]): 99.8%; Activity (Streptococcus pneumoniae [17]): 0%
CO/N=C(\C(=O)N[C@@H]1C(=O)N2C(C(=O)O)=C(COC(C)=O)CS[C@H]12)c1csc(N)n1 [CEFOTAXIME],≤ 0.015 µg/mL,0.25 µg/mL,99.6%,0.2%,99.6%,≤ 0.015 µg/mL,≤ 0.015 µg/mL,100%,0%,≤ 0.015 µg/mL,≤ 0.015 µg/mL,99.9%,0.1%,99.9%,
CC[C@H]1OC(=O)[C@H](C)[C@@H](O[C@H]2C[C@@](C)(OC)[C@@H](O)[C@H](C)O2)[C@H](C)[C@@H](O[C@@H]2O[C@H](C)C[C@H](N(C)C)[C@H]2O)[C@](C)(O)C[C@@H](C)C(=O)[C@H](C)[C@@H](O)[C@]1(C)O [ERYTHROMYCIN],≤ 0.015 µg/mL,≥ 128 µg/mL,78.9%,21.1%,78.9%,≤ 0.015 µg/mL,2 µg/mL,80.6%,19%,1 µg/mL,4 µg/mL,,,32.5%,
CC[C@H]1OC(=O)[C@H](C)[C@@H](O[C@H]2C[C@@](C)(OC)[C@@H](O)[C@H](C)O2)[C@H](C)[C@@H](O[C@@H]2O[C@H](C)C[C@H](N(C)C)[C@H]2O)[C@](C)(OC)C[C@@H](C)C(=O)[C@H](C)[C@@H](O)[C@]1(C)O [CLARITHROMYCIN],≤ 0.015 µg/mL,≥ 128 µg/mL,78.2%,20.9%,78.2%,≤ 0.015 µg/mL,2 µg/mL,80.9%,16.5%,2 µg/mL,4 µg/mL,99.3%,0%,5.1%,

# Reference: ChEMBL document CHEMBL1275244, “Antimicrobial resistance among respiratory pathogens in Spain: latest data and changes over 11 years (1996-1997 to 2006-2007)” (2010)
